Measured values reported in ChEMBL document CHEMBL1154198, “Chemical genetics of Plasmodium falciparum” (Nature, 2010).

Tests used:
[1] = system: Plasmodium falciparum; assay: ST_JUDE: Plasmodium falciparum 3D7 EC50 (uM) as measured by SYBR green dye; format: functional, organism-based
[2] = system: Plasmodium falciparum; assay: ST_JUDE: Plasmodium falciparum K1 EC50 (uM) as measured by SYBR green dye; format: functional, organism-based
[3] = system: Plasmodium falciparum; assay: ST_JUDE: Cytotoxicity against Plasmodium falciparum 3D7; format: functional, organism-based
Method in brief: (§1)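 Asexual P. falciparum grown in human erythrocytes, exposed to compounds for 72 h, and growth read as the DNA quantity in treated versus control cultures. Dose-response run at 12 concentrations from 10 μM to 5 nM.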

[4] = system: Plasmodium falciparum; assay: ST_JUDE: Cytotoxicity against Plasmodium falciparum K1; format: functional, organism-based; method in brief: as §1
[5] = system: Plasmodium falciparum; assay: ST_JUDE: Cytotoxicity against Plasmodium falciparum V1/S; format: functional, organism-based
[6] = system: Toxoplasma gondii; assay: ST_JUDE: Growth inhibition of to Toxoplasma gondii, in human U-2OS cells, as measured by luciferase.; format: functional, organism-based; conditions: RH, U2OS
Method in brief: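 T. gondii parasites engineered to express luciferase; drug sensitivity read by luminescence.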

[7] = system: Trypanosoma brucei; assay: ST_JUDE: Cytotoxicity using luciferase to measure ATP as an indicator of the viability of Trypanosoma brucei; format: functional, organism-based
[8] = system: Leishmania major; assay: ST_JUDE: Cytotoxicity using Alamar Blue to measure viability of Leishmania major; format: functional, organism-based
Method in brief: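 L. major promastigotes; drug susceptibility read with Alamar Blue.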

[9] = ST_JUDE: Cytotoxicity using luciferase to measure ATP as an indicator of the viability of human foreskin fibroblast cells (BJ); format: toxicity, cell-based
[10] = ST_JUDE: Cytotoxicity using luciferase to measure ATP as an indicator of the viability of human epithelial hepatocellular carcinoma cells (HepG2); format: toxicity, cell-based
[11] = ST_JUDE: Cytotoxicity using luciferase to measure ATP as an indicator of the viability of human epithelial embryonic kidney cells (HEK293); format: toxicity, cell-based
[12] = ST_JUDE: Cytotoxicity using luciferase to measure ATP as an indicator of the viability of human Burkitt''s lymphoma lymphoblast cells (Raji); format: toxicity, cell-based
[13] = system: Plasmodium falciparum; assay: ST_JUDE: Cytotoxicity against Plasmodium falciparum Dd2; format: functional, organism-based
[14] = system: Plasmodium falciparum; assay: ST_JUDE: Cytotoxicity against Plasmodium falciparum W2; format: functional, organism-based
[15] = system: Plasmodium falciparum; assay: ST_JUDE: Cytotoxicity against Plasmodium falciparum SB-A6; format: functional, organism-based
[16] = system: Plasmodium falciparum; assay: ST_JUDE: Cytotoxicity against Plasmodium falciparum D10 transfected with yeast DHOD; format: functional, organism-based

| EC50 [1] [µM] | EC50 [2] [µM] | Structure (SMILES) | EC50 [3] [µM] | EC50 [4] [µM] | EC50 [5] [µM] | EC50 [6] [µM] | EC50 [7] [µM] | EC50 [8] [µM] | EC50 [9] [µM] | EC50 [10] [µM] | EC50 [11] [µM] | EC50 [12] [µM] | EC50 [13] [µM] | EC50 [14] [µM] | EC50 [15] [µM] | EC50 [16] [µM] |
| --- | --- | --- | --- | --- | --- | --- | --- | --- | --- | --- | --- | --- | --- | --- | --- | --- |
| 1.41 | 1.42 | C[n+]1ccccc1/C=C/c1ccc([N+](=O)[O-])cc1 | 0.804 | 0.745 | 0.858 | > 18.5 | > 32.4 | > 14.5 | > 33.8 | > 33.8 | > 33.8 | > 33.8 | 1.04 | 4.23 | 1.08 | 0.899 |
| 1.08 | 0.579 | CC(C)(C)c1ccc(S(=O)(=O)NC2=C/C(=N\c3ccc(O)cc3)C(=O)c3ccccc32)cc1 | 0.6 | 0.326 | 0.687 | > 18 | 0.669 | > 14 | 4.62 | 2.18 | 7.99 | 4.07 | 1.03 | 0.385 | 0.304 | 0.244 |
| 1.28 | 0.688 | COc1ccccc1C1CC2=NC(C)=C(C(=O)OC(C)C)C(c3ccc(Cl)cc3)C2=C(O)C1 (stereo not given) | 1.01 | 0.641 | 0.846 | > 16.4 | 0.68 | > 12.8 | > 29.9 | > 29.9 | > 29.9 | > 29.9 | 1.1 | > 7.68 | 0.753 | 0.779 |
| 0.574 | 0.386 | CCCO/C(O)=C1\C(C)=NC2=C(C(=O)CC(c3ccc(OC)c(OC)c3)C2)C1c1cccc(C)c1 (stereo not given) | 0.72 | 0.39 | 0.634 | > 24.3 | 11.3 | > 19 | > 44.3 | 41 | > 44.3 | > 44.3 | 1.34 | 4.56 | 0.297 | 0.456 |
| 0.0989 | 0.0956 | CCCCOc1ccc(N(C(C)=O)C2=C(N3CCOCC3)C(=O)c3ccccc3C2=O)cc1 | 0.0708 | 0.066 | 0.0364 | > 17.1 | 4.01 | > 13.4 | > 31.2 | 3.89 | 10.9 | 3.82 | 0.488 | 0.93 | 0.0289 | 0.0212 |
| 0.348 | 0.692 | CCN(C(C)=O)C1=C(N2CCOCC2)C(=O)c2ccccc2C1=O | 0.431 | 0.439 | 0.514 | 3.21 | 5.67 | > 13.9 | 8.99 | 3.2 | > 32.5 | 2.73 | 0.38 | > 8.34 | 0.611 | 0.467 |
| 0.525 | 0.84 | CCOc1cc(C2CC(=O)NC3=C2C(=O)CC(c2ccc(OC)cc2)C3)cc(Cl)c1O (stereo not given) | 0.976 | 1.04 | 1.18 | > 24.3 | > 42.6 | > 19 | > 44.4 | > 44.4 | > 44.4 | > 44.4 | 1.31 | 0.637 | 1.23 | 1.16 |
| 0.919 | 1.32 | COc1ccc(C2CC(=O)C3=C(C2)NC(=O)CC3c2ccc(OC)c(OC)c2)cc1 (stereo not given) | 1.24 | 1.51 | > 11.7 | > 24.9 | > 43.5 | > 19.4 | > 45.4 | > 45.4 | > 45.4 | > 45.4 | 1.31 | 2.21 | 2.32 | 1.64 |
| 0.0547 | 0.221 | CCOc1ccc(N(C(C)=O)C2=C(N3CCOCC3)C(=O)c3ccccc3C2=O)cc1 | 0.069 | 0.1 | 0.0515 | 5.19 | 2.96 | > 15.9 | 9.6 | 6 | 13.1 | 4.57 | 0.487 | 1.88 | 0.0584 | 0.0266 |
| 1.13 | 0.803 | CCN(CC)c1ccc(/C=C/c2ccc3ccc(OC)cc3[n+]2CC)cc1 | 0.422 | 0.419 | 0.413 | 4.17 | 0.441 | 0.0024 | > 16.8 | 1.92 | > 16.8 | 0.484 | 0.229 | 0.304 | 0.449 | 0.308 |
